In ChEMBL document CHEMBL1144224, “Molecular design to enhance the penetration into the retina via ocular instillation” (Bioorg Med Chem Lett, 2008):

Columns and labels:
[1] = AUC (0 to 4 hrs) in Japanese white rabbit retina after ocular instillation of 1% suspension; format: ADME, tissue-based, Oryctolagus cuniculus; set-up: time < 4 hr; settings: topical or ocular
In short: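 Rabbit eyes given topical drops of 1% suspension or solution. Retinal drug levels measured over 0–4 h, with n = 3-4 eyes per time point. AUC0–4h is calculated from the mean level-time curve.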

[2] = AUC (0 to 4 hrs) in Japanese white rabbit aqueous humor after ocular instillation of 1% suspension; format: ADME, Oryctolagus cuniculus; set-up: time < 4 hr; settings: topical or ocular
In short: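 Rabbit eyes given topical drops of 1% suspension or solution. Aqueous humor drug levels measured over 0–4 h, with n = 3-4 eyes per time point. AUC0–4h is calculated from the mean level-time curve.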

[3] = Octanol-water partition coefficient, log P of the compound; format: physicochemical
In short: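 Log P measured as the partition coefficient between n-octanol and water.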

[4] = Plasma AUC (0 to 4 hrs) in cynomolgus monkey at 10 mg/kg, po; format: ADME, organism-based, Macaca fascicularis; set-up: time < 4 hr, dose 10 mg/kg, route oral
In short: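 Cynomolgus monkeys dosed orally at 10 mg/kg as a 0.2% suspension or solution in 0.5% carboxymethyl cellulose. Plasma drug levels followed over 0–4 h (n = 3-6), and AUC0–4h is derived from the plasma level-time curve.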

[5] = Drug concentration in rat retina at 10 mg/kg, po at Tmax time; format: ADME, organism-based; set-up: dose 10 mg/kg, route oral; settings: in vivo, read-out: Drug uptake
[6] = Drug concentration in rat retina at 10 mg/kg, po after 4 hrs; format: ADME, organism-based; set-up: dose 10 mg/kg, route oral; settings: read-out: Drug uptake

Row | SMILES | AUC(0-t) at 4 h [1] | AUC(0-t) at 4 h [2] | logP [3] | AUC(0-t) at 4 h [4] | concentration [5] | concentration at 4 h [6]
1 | COCCOCCOCCOCCOC(=O)N[C@@H](CC(C)C)C(=O)N[C@@H](Cc1ccccc1)C(=O)C(=O)NC1CC1 | 7.12 µM·h | 5.89 µM·h | 0.7 | 1.61 µM·h |  | 
2 | COCCOCCOCCOC(=O)N[C@@H](CC(C)C)C(=O)N[C@@H](Cc1ccccc1)C(=O)C(=O)NC1CC1 | 13.1 µM·h | 7.88 µM·h | 0.93 | 1.6 µM·h |  | 
3 | COCCOC(=O)N[C@@H](CC(C)C)C(=O)N[C@@H](Cc1ccccc1)C(=O)C(=O)NC1CC1 | 1.32 µM·h | 1.9 µM·h | 1 | 1.88 µM·h |  | 
4 | COCCOCCOC(=O)N[C@@H](CC(C)C)C(=O)N[C@@H](Cc1ccccc1)C(=O)C(=O)NC1CC1 | 2.37 µM·h | 1.55 µM·h | 0.91 | 2.43 µM·h | 400 nM | 200 nM
5 | COCCOCCOCCOCCOCCOC(=O)N[C@@H](CC(C)C)C(=O)N[C@@H](Cc1ccccc1)C(=O)C(=O)NC1CC1 | 2.99 µM·h | 1.96 µM·h | 0.72 |  |  | 
